In ChEMBL document CHEMBL5712078, “BRD9 Inhibition, Alone or in Combination with Cytostatic Compounds as a Therapeutic Approach in Rhabdoid Tumors” (Int J Mol Sci, 2017):
Calls of active or inactive are those of the source. The rule behind the calls is not given here.

Tests used:
G-401 [1] = experiment: Induction of cell cycle arrest in human G-401 cells assessed as accumulation of cells at G1 phase at 20 uM incubated for 72 hrs by flow cytometry analysis (reference value: 51.7+/-2%); assay type: functional
Summary of the method: (§1)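 72 h DAPI flow-cytometry cell-cycle assay. Chla266 in IMDM/20% FBS seeded at 30,000 cells/mL; G401 in DMEM/10% FBS at 10,000 cells/mL; 1 mL/well, 37 °C, 5% CO2. Next day the medium was replaced with inhibitor at final 0, 5, 10 or 20 µM. Cells were harvested, PBS-washed, and the G1 percentage was read. n ≥ 3, mean ± SD, one-way ANOVA vs control.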

G-401 [2] = experiment: Synergistic cytotoxicity against human G-401 cells assessed as combination index incubated for 72 hrs in presence of doxorubicin by MTT-based Chou-Talalay method; assay type: functional
Summary of the method: (§2)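 MTT combination assay. BT12 in IMDM/20% FBS at 5000 cells/well; G401 in DMEM/10% FBS. Drugs added 24 h after seeding, with I-BRD9 and cytostatic at a fixed 10:1 ratio (final ranges 0.001–100 µM and 0.0001–10 µM). After 72 h: MTT for 3 h, dissolved in isopropanol/0.04 N HCl, read at 570/630 nm. Technical triplicates, ≥3 independent runs; combination index by Chou–Talalay median-effect analysis.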

G-401 [3] = experiment: Anti-proliferative activity against human G-401 cells assessed as cell viability incubated for 144 hrs by MTT assay; assay type: functional, cell-based; conditions: G-401, 144 h
Summary of the method: (§3)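 MTT proliferation assay. Cells were seeded at 3000 (BT16, KD, G401) or 5000 (BT12, Chla266) cells per well and drug was added after 24 h, final 0.001–100 µM. Read at 72 or 144 h; 144 h wells got fresh medium and drug on day 3. MTT for 3 h, formazan dissolved in isopropanol/0.04 N HCl, absorbance at 570/630 nm. Technical triplicates, ≥3 independent runs, IC50 derived.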

BT-12 [4] = experiment: Synergistic cytotoxicity against human BT-12 cells assessed as combination index incubated for 72 hrs in presence of doxorubicin by MTT-based Chou-Talalay method; assay type: functional; summary of the method: as §2
CHLA-266 [5] = experiment: Induction of apoptosis in human CHLA-266 cells assessed as necrotic cells at 20 uM incubated for 72 hrs by flow cytometry analysis (Rvb= 5.0+/-0.3 %)
BT-12 [6] = experiment: Anti-proliferative activity against human BT-12 cells assessed as inhibition cell growth incubated for 72 hrs in presence of carboplatin by MTT-based Chou-Talalay method; assay type: functional; conditions: BT-12, 72 h
Summary of the method: (§4)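 Combination MTT assay. I-BRD9 and carboplatin, doxorubicin or vincristine were given together at a fixed 10:1 ratio, with cytostatics 0.0001–10 µM final, added 24 h after seeding. MTT read-out at 570/630 nm after 3 h formazan solubilisation. Combination index from the Chou–Talalay median-effect method: CI <1 synergism, CI >1 antagonism. n ≥3.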

G-401 [7] = experiment: Induction of apoptosis in human G-401 cells assessed as necrotic cells at 20 uM incubated for 72 hrs by flow cytometry analysis (Rvb= 5.7+/-1.9 %); assay type: functional
Summary of the method: (§5)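 Annexin V/PI flow assay. G401 at 10,000 cells/mL and BT12 or Chla266 at 30,000 cells/mL were seeded in 12-well plates. Next day medium was replaced with medium holding I-BRD9 or BI-9564 at 0, 5, 10 or 20 µM final for 72 h. Cells were washed in PBS, stained with FITC-Annexin V and propidium iodide for 15 min in the dark at room temperature, then read by flow cytometry. Percentage of dead cells, n ≥3, mean ± SD, one-way ANOVA versus control.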

G-401 [8] = experiment: Synergistic cytotoxicity against human G-401 cells assessed as combination index incubated for 72 hrs in presence of carboplatin by MTT-based Chou-Talalay method; assay type: functional; summary of the method: as §2
G-401 [9] = experiment: Induction of cell cycle arrest in human G-401 cells assessed as accumulation of cells at G1 phase at 20 uM incubated for 72 hrs by flow cytometry analysis (reference value: 46.7+/-1.9 %); assay type: functional; summary of the method: as §1
G-401 [10] = experiment: Synergistic cytotoxicity against human G-401 cells assessed as combination index incubated for 72 hrs in presence of vincristine by MTT-based Chou-Talalay method; assay type: functional; summary of the method: as §2
G-401 [11] = experiment: Anti-proliferative activity against human G-401 cells assessed as inhibition cell growth incubated for 72 hrs in presence of doxorubicin by MTT-based Chou-Talalay method; assay type: functional; conditions: G-401, 72 h; summary of the method: as §4
BT-12 [12] = experiment: Anti-proliferative activity against human BT-12 cells assessed as cell viability incubated for 72 hrs by MTT assay; assay type: functional, cell-based; conditions: BT-12, 72 h; summary of the method: as §3
[13] = Anti-proliferative activity against human KD cells assessed as cell viability incubated for 144 hrs by MTT assay; assay type: functional, cell-based; summary of the method: as §3
BT-12 [14] = experiment: Synergistic cytotoxicity against human BT-12 cells assessed as combination index incubated for 72 hrs in presence of carboplatin by MTT-based Chou-Talalay method; assay type: functional; summary of the method: as §2
[15] = Anti-proliferative activity against human KD cells assessed as cell viability incubated for 72 hrs by MTT assay; assay type: functional, cell-based; summary of the method: as §3
BT-12 [16] = experiment: Anti-proliferative activity against human BT-12 cells assessed as inhibition cell growth incubated for 72 hrs in presence of doxorubicin by MTT-based Chou-Talalay method; assay type: functional; conditions: BT-12, 72 h; summary of the method: as §4
BT-12 [17] = experiment: Anti-proliferative activity against human BT-12 cells assessed as cell viability incubated for 144 hrs by MTT assay; assay type: functional, cell-based; conditions: BT-12, 144 h; summary of the method: as §3
CHLA-266 [18] = experiment: Induction of apoptosis in human CHLA-266 cells assessed as necrotic cells incubated for 72 hrs by flow cytometry analysis; assay type: functional, cell-based; conditions: dose 5-20 µM; summary of the method: as §5
CHLA-266 [19] = experiment: Induction of apoptosis in human CHLA-266 cells assessed as necrotic cells at 5 uM incubated for 72 hrs by flow cytometry analysis (Rvb= 5.0+/-0.3 %)
CHLA-266 [20] = experiment: Induction of cell cycle arrest in human CHLA-266 cells assessed as accumulation of cells at G1 phase incubated for 72 hrs by flow cytometry analysis; assay type: functional, cell-based; conditions: dose 5-20 µM; summary of the method: as §1
G-401 [21] = experiment: Anti-proliferative activity against human G-401 cells assessed as inhibition cell growth incubated for 72 hrs in presence of vincristine by MTT-based Chou-Talalay method; assay type: functional; conditions: G-401, 72 h; summary of the method: as §4
G-401 [22] = experiment: Induction of apoptosis in human G-401 cells assessed as necrotic cells at 5 uM incubated for 72 hrs by flow cytometry analysis (Rvb= 5.7+/-1.9 %); assay type: functional; summary of the method: as §5
CHLA-266 [23] = experiment: Cytotoxicity against human CHLA-266 cells assessed as change in cell viability at 5 to 20 uM treated for 72 hrs; assay type: functional, cell-based; conditions: dose 5-20 µM; summary of the method: as §5
BT-12 [24] = experiment: Induction of cell cycle arrest in human BT-12 cells assessed as accumulation of cells at G1 phase at 5 uM incubated for 72 hrs by flow cytometry analysis (Rvb =69+/-1.9%); assay type: functional
Summary of the method: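 Cell cycle. Seeding and 72 h treatment as for the apoptosis assay, with I-BRD9 or BI-9564 at 0, 5, 10 or 20 µM final. A 100 µL cell suspension was stained with DAPI and read by flow cytometry. Percentage of cells in G1, n ≥3, mean ± SD, one-way ANOVA versus control.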

G-401 [25] = experiment: Induction of apoptosis in human G-401 cells assessed as necrotic cells at 10 uM incubated for 72 hrs by flow cytometry analysis (Rvb= 5.7+/-1.9 %); assay type: functional; summary of the method: as §5

IC50 (BT-12 [6]): 40.9 µM
IC50 (BT-12 [12]): 21.2 µM
IC50 (BT-12 [16]): 0.94 µM
IC50 (BT-12 [17]): 8.2 µM
SMILES: CCn1cc(-c2cccc(C(F)(F)F)c2)c2sc(C(=N)NC3CCS(=O)(=O)CC3)cc2c1=O
Activity (G-401 [1]): 65.5%
CI (G-401 [2]): 1.2
IC50 (G-401 [3]): 6.1 µM
CI (BT-12 [4]): 0.42
Activity (CHLA-266 [5]): 25%
Activity (G-401 [7]): 70.8%
CI (G-401 [8]): 0.37
Activity (G-401 [9]): 78.1%
CI (G-401 [10]): 9
IC50 (G-401 [11]): 0.096 µM
IC50 [13]: 7.1 µM
CI (BT-12 [14]): 1.01
IC50 [15]: 8.1 µM
Activity (CHLA-266 [18]): Dose-Dependent Effect
Activity (CHLA-266 [19]): 7.7%
Activity (CHLA-266 [20]): Dose-Dependent Effect
IC50 (G-401 [21]): 0.008 µM
Activity (G-401 [22]): 7.7%
Activity (CHLA-266 [23]): Active
Activity (BT-12 [24]): 75%
Activity (G-401 [25]): 18.8%
